These results are taken from ChEMBL document CHEMBL4387781, “Optimization of oxadiazole derivatives with a spirocyclic cyclohexane structure as novel GPR119 agonists” (Bioorg Med Chem Lett, 2019).

Each structure is given as a SMILES string.

System in the first data set: not listed separately
Briefly: Stability in rat liver microsomes assessed as parent compound remaining at 5 uM measured after 1 hr. In kind it is ADME, Microsome. The conditions noted are these: read-out: Stability. The gist of the method:
(§1)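 Compound at 5 μM incubated 1 hour with human or rat liver microsomes (0.2 mg/mL); percent of parent remaining reported.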
On the technique in general: Liver microsomes are vesicles of endoplasmic reticulum, rich in cytochrome P450 enzymes.
As for `CC(O[C@H]1CC[C@@]2(CC1)CC(C)(C)CO2)c1nc(-c2ccc(CS(C)(=O)=O)c(F)c2)no1` (stereo partly specified), the remaining at 1 h, 5 µM was 55%.

For a further data set, the target named is T1, Glucose-dependent insulinotropic receptor (Homo sapiens) (UniProt Q8TDV5).
T1 sequence (whole entry): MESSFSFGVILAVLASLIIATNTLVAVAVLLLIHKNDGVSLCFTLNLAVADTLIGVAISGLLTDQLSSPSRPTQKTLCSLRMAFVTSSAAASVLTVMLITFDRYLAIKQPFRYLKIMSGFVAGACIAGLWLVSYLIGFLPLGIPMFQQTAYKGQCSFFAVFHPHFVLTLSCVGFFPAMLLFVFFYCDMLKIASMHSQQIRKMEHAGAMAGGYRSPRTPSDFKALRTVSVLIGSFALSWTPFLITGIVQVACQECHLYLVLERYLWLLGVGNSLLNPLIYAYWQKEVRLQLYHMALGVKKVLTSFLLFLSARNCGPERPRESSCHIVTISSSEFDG
Briefly: Agonist activity at recombinant human GPR119 expressed in HEK293 cells assessed as increase in intracellular cAMP accumulation measured after 30 mins relative to oleoylethanolamide. In kind it is functional, cell-based.
Settings: not given
(Cyclic AMP is a second messenger, typically raised through Gs and lowered through Gi signalling.)
In the case of `CC(O[C@H]1CC[C@]2(CC1)COC(C)(C)C2)c1nc(-c2ccc(CS(C)(=O)=O)cc2)no1` (mixture of isomers), the %max was determined as 120%.

Take `C[C@@H](O[C@H]1CC[C@]2(CC1)COC(C)(C)C2)c1nc(-c2cc(F)c(CS(C)(=O)=O)cc2F)no1`: the %max is 118%.

Consider `C[C@@H](O[C@H]1CC[C@]2(CC1)COC(C)(C)C2)c1nc(-c2ccc(CS(C)(=O)=O)c(F)c2)no1`, for which the %max was 106%.

`C[C@H](O[C@H]1CC[C@]2(CC1)COC(C)(C)C2)c1nc(-c2ccc(CS(C)(=O)=O)c(F)c2)no1`: the %max came to 106%.

Regarding `CC1(C)C[C@]2(CC[C@H](OCc3nc(-c4ccc(S(C)(=O)=O)c(F)c4)no3)CC2)CO1`, the %max turned out to be 103%.

For `C[C@@H](O[C@H]1CC[C@]2(CC1)COC(C)(C)C2)c1nc(-c2ccc(CS(C)(=O)=O)c(F)c2F)no1`, the %max turned out to be 77%.

On to `CC(O[C@H]1CC[C@]2(CC1)COC(C)(C)C2)c1nc(-c2ccc(C(=O)N(C)C)c(F)c2)no1` (mixture of isomers), for which the %max was 86%.

With `CC(O[C@H]1CC[C@]2(CC1)COC(C)(C)C2)c1nc(-c2ccc(CC(=O)N(C)C)c(F)c2)no1` (mixture of isomers), the %max was found to be 131%.

On to `CC(O[C@H]1CC[C@]2(CC1)COC(C)(C)C2)c1nc(-c2ccc(S(C)(=O)=O)c(F)c2)no1` (mixture of isomers), for which the %max came out at 109%.

Take `CC(O[C@H]1CC[C@@]2(CC1)CC(C)(C)CO2)c1nc(-c2ccc(CS(C)(=O)=O)c(F)c2)no1` (stereo partly specified): the %max was 115%.

System in the next data set: not listed separately
Briefly: Stability in human liver microsomes assessed as parent compound remaining at 5 uM measured after 1 hr. Format: ADME, Microsome. As to conditions: read-out: Stability. A digest of the protocol: as §1
For `CC(O[C@H]1CC[C@@]2(CC1)CC(C)(C)CO2)c1nc(-c2ccc(CS(C)(=O)=O)c(F)c2)no1` (stereo partly specified), the remaining at 1 h, 5 µM stood at 15%.

For the next data set, the target named is T2, Glucose-dependent insulinotropic receptor (Homo sapiens, UniProt Q8TDV5).
T2 sequence (Q8TDV5 whole entry): T1 sequence (whole entry)
Briefly: Agonist activity at recombinant human GPR119 expressed in HEK293 cells assessed as increase in intracellular cAMP accumulation measured after 30 mins. Format: functional, cell-based.
Settings: not given
The term EC50 denotes the concentration at which the effect is half-maximal. Turning to `CC(O[C@H]1CC[C@]2(CC1)COC(C)(C)C2)c1nc(-c2ccc(CS(C)(=O)=O)cc2)no1` (mixture of isomers), the EC50 was determined as 426 nM.

On to `C[C@@H](O[C@H]1CC[C@]2(CC1)COC(C)(C)C2)c1nc(-c2cc(F)c(CS(C)(=O)=O)cc2F)no1`, for which the EC50 stood at 64 nM.

`C[C@@H](O[C@H]1CC[C@]2(CC1)COC(C)(C)C2)c1nc(-c2ccc(CS(C)(=O)=O)c(F)c2)no1`: the concentration giving a half-maximal response (EC50) stood at 27 nM.

Turning to `C[C@H](O[C@H]1CC[C@]2(CC1)COC(C)(C)C2)c1nc(-c2ccc(CS(C)(=O)=O)c(F)c2)no1`, the half-maximal effective concentration (EC50) was 430 nM.

On to `CC1(C)C[C@]2(CC[C@H](OCc3nc(-c4ccc(S(C)(=O)=O)c(F)c4)no3)CC2)CO1`, for which the EC50 was 261 nM.

On to `C[C@@H](O[C@H]1CC[C@]2(CC1)COC(C)(C)C2)c1nc(-c2ccc(CS(C)(=O)=O)c(F)c2F)no1`, for which the EC50 is 301 nM.

On to `CC(O[C@H]1CC[C@]2(CC1)COC(C)(C)C2)c1nc(-c2ccc(C(=O)N(C)C)c(F)c2)no1` (mixture of isomers), for which the EC50 worked out at 2460 nM.

As to `CC(O[C@H]1CC[C@]2(CC1)COC(C)(C)C2)c1nc(-c2ccc(CC(=O)N(C)C)c(F)c2)no1` (mixture of isomers), the EC50 was found to be 69 nM.

With `CC(O[C@H]1CC[C@@]2(CC1)CC(C)(C)CO2)c1nc(-c2ccc(CS(C)(=O)=O)c(F)c2)no1` (stereo partly specified), the EC50 stood at 31 nM.
